Experimental data taken from ChEMBL document CHEMBL1123730, “Synthesis and pharmacological evaluation of a new class of 2-(2-aminothiazol-4-yl)-2-hydrazonoacetamido cephalosporins” (J Med Chem, 1987).
Converted amounts (≈) assume the structure as drawn.

Experiments:
Staphylococcus aureus [1] = experiment: Geometrical average of minimum inhibitory concentration was determined in isosensitest broth against Staphylococcus (P); assay type: functional
[2] = Serum level was determined at 5 min after intramuscular administration of 50 mg/kg in rats; assay type: ADME, organism-based; set-up: dose 50 mg/kg, route intramuscular; conditions: rat, im, read-out: Serum level
Outline: (§1)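 Dose 50 mg/kg in sterile water, iv or im, to Wistar rats 200-250 g, five per time point; killed at set intervals, blood centrifuged for serum. Antibiotic measured by agar diffusion on Nutrient Agar with E. coli ATCC 10536 (37 °C, 18 h), standards diluted in serum; detection limit 1 μg/mL. Mean ± SEM of five rats.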

[3] = Distribution (50 mg/kg) was determined in lung 30 min after intravenous administration; assay type: ADME, organism-based; conditions: read-out: Tissue distribution
Outline: (§2)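 Wistar rats (200-250 g, groups of five) given 50 mg/kg in sterile water iv or im; killed at set times, lung, liver and kidney homogenized in 0.1 M pH 7.3 phosphate buffer (tissue:buffer 1:5). Drug assayed by agar diffusion on Nutrient Agar with E. coli ATCC 10536 (37 °C, 18 h); standards in phosphate buffer; detection limit 0.5 μg/mL; mean ± SEM.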

[4] = Distribution (50 mg/kg) was determined in kidney 120 min after intravenous administration; assay type: ADME, organism-based; conditions: in vivo, 2 h; outline: as §2
[5] = Serum level was determined at 60 min after intramuscular administration of 50 mg/kg in rats; assay type: ADME, organism-based; set-up: dose 50 mg/kg, route intramuscular; conditions: rat, im, read-out: Serum level; outline: as §1
[6] = Distribution (50 mg/kg) was determined in lung 5 min after intravenous administration; assay type: ADME, organism-based; conditions: read-out: Tissue distribution; outline: as §2
[7] = Serum level was determined at 240 min after an intravenous administration of 50 mg/kg in rats; assay type: ADME, organism-based; set-up: dose 50 mg/kg, route intravenous; conditions: rat, read-out: Serum level; outline: as §1
[8] = Distribution (50 mg/kg) was determined in lung 5 min after intramuscular administration; assay type: ADME, organism-based; conditions: im, read-out: Tissue distribution; outline: as §2
[9] = Serum level was determined at 30 min after an intravenous administration of 50 mg/kg in rats; assay type: ADME, organism-based; set-up: dose 50 mg/kg, route intravenous; conditions: rat, read-out: Serum level; outline: as §1
Escherichia coli [10] = experiment: Geometrical average of minimum inhibitory concentration was determined in isosensitest broth against Escherichia coli; assay type: functional
Klebsiella = experiment: Geometrical average of minimum inhibitory concentration was determined in isosensitest broth against Klebsiella; assay type: functional
[11] = Distribution (50 mg/kg) was determined in kidney 15 min after intravenous administration; assay type: ADME, organism-based; conditions: read-out: Tissue distribution; outline: as §2
[12] = Distribution (50 mg/kg) was determined in liver 120 min after intravenous administration; assay type: ADME, organism-based; conditions: read-out: Tissue distribution; outline: as §2
[13] = Serum level was determined at 60 min after an intravenous administration of 50 mg/kg in rats; assay type: ADME, organism-based; set-up: dose 50 mg/kg, route intravenous; conditions: rat, read-out: Serum level; outline: as §1
[14] = Distribution (50 mg/kg) was determined in kidney 30 min after intramuscular administration; assay type: ADME, organism-based; conditions: im, read-out: Tissue distribution; outline: as §2
[15] = Distribution (50 mg/kg) was determined in liver 30 min after intramuscular administration; assay type: ADME, organism-based; conditions: im, read-out: Tissue distribution; outline: as §2
Pseudomonas = experiment: Geometrical average of minimum inhibitory concentration was determined in isosensitest broth against Pseudomonas; assay type: functional
Staphylococcus aureus [16] = experiment: Geometrical average of minimum inhibitory concentration was determined in isosensitest broth against Staphylococcus; assay type: functional
Staphylococcus = experiment: Geometrical average of minimum bactericidal concentration was determined in isosensitest broth against Staphylococcus (P); assay type: functional
[17] = Distribution (50 mg/kg) was determined in lung 120 min after intravenous administration; assay type: ADME, organism-based; conditions: in vivo, 2 h; outline: as §2
[18] = Distribution (50 mg/kg) was determined in liver 15 min after intramuscular administration; assay type: ADME, organism-based; conditions: im, read-out: Tissue distribution; outline: as §2
[19] = Serum level was determined at 120 min after an intravenous administration of 50 mg/kg in rats; assay type: ADME, organism-based; set-up: dose 50 mg/kg, route intravenous; conditions: rat, read-out: Serum level; outline: as §1
[20] = Distribution (50 mg/kg) was determined in liver 30 min after intravenous administration; assay type: ADME, organism-based; conditions: read-out: Tissue distribution; outline: as §2
Serratia = experiment: Geometrical average of minimum bactericidal concentration was determined in isosensitest broth against Serratia; assay type: functional
[21] = Serum level was determined at 30 min after intramuscular administration of 50 mg/kg in rats; assay type: ADME, organism-based; set-up: dose 50 mg/kg, route intramuscular; conditions: rat, im, read-out: Serum level; outline: as §1
[22] = Distribution (50 mg/kg) was determined in liver 5 min after intramuscular administration; assay type: ADME, organism-based; conditions: in vivo, im; outline: as §2
Bacillus [23] = experiment: Geometrical average of minimum inhibitory concentration was determined in isosensitest broth against Bacillus; assay type: functional
Sarcina [24] = experiment: Geometrical average of minimum bactericidal concentration was determined in isosensitest broth against Sarcina; assay type: functional
[25] = Geometrical average of minimum inhibitory concentration was determined in isosensitest broth against gram-positive strains.; assay type: functional
[26] = Distribution (50 mg/kg) was determined in lung 120 min after intramuscular administration; assay type: ADME, organism-based; conditions: im, read-out: Tissue distribution; outline: as §2
Enterobacter [27] = experiment: Geometrical average of minimum bactericidal concentration was determined in isosensitest broth against Enterobacter; assay type: functional
[28] = Serum level was determined at 120 min after intramuscular administration of 50 mg/kg in rats; assay type: ADME, organism-based; set-up: dose 50 mg/kg, route intramuscular; conditions: rat, im, read-out: Serum level; outline: as §1
Bacillus [29] = experiment: Geometrical average of minimum bactericidal concentration was determined in isosensitest broth against Bacillus; assay type: functional
Escherichia coli [30] = experiment: Geometrical average of minimum bactericidal concentration was determined in isosensitest broth against Escherichia coli; assay type: functional
[31] = Serum level was determined at 15 min after intramuscular administration of 50 mg/kg in rats; assay type: ADME, organism-based; set-up: dose 50 mg/kg, route intramuscular; conditions: rat, im, read-out: Serum level; outline: as §1
[32] = Distribution (50 mg/kg) was determined in kidney 5 min after intravenous administration; assay type: ADME, organism-based; conditions: read-out: Tissue distribution; outline: as §2
Enterobacter [33] = experiment: Geometrical average of minimum inhibitory concentration was determined in isosensitest broth against Enterobacter; assay type: functional
[34] = Serum level was determined at 240 min after intramuscular administration of 50 mg/kg in rats; assay type: ADME, organism-based; set-up: dose 50 mg/kg, route intramuscular; conditions: rat, im, read-out: Serum level; outline: as §1
[35] = Distribution (50 mg/kg) was determined in liver 60 min after intravenous administration; assay type: ADME, organism-based; conditions: read-out: Tissue distribution; outline: as §2
Klebsiella pneumoniae [36] = experiment: In vivo protective dose was determined in infected swiss mice (120/strain) infected ip with Klebsiella pneumoniae 102 with an inoculum size-0.5 mL of 10 E5 CFU/mL of suspension. Activity in range of 10.47-22.94
Sarcina [37] = experiment: Geometrical average of minimum inhibitory concentration was determined in isosensitest broth against Sarcina; assay type: functional
Alcaligenes = experiment: Geometrical average of minimum bactericidal concentration was determined in isosensitest broth against Alcaligenes; assay type: functional
[38] = Distribution (50 mg/kg) was determined in liver 60 min after intramuscular administration; assay type: ADME, organism-based; conditions: im, read-out: Tissue distribution; outline: as §2
[39] = Distribution (50 mg/kg) was determined in liver 5 min after intravenous administration; assay type: ADME, organism-based; conditions: read-out: Tissue distribution; outline: as §2
[40] = Distribution (50 mg/kg) was determined in kidney 60 min after intramuscular administration; assay type: ADME, organism-based; conditions: im, read-out: Tissue distribution; outline: as §2
Salmonella = experiment: Geometrical average of minimum bactericidal concentration was determined in isosensitest broth against Salmonella; assay type: functional
[41] = Distribution (50 mg/kg) was determined in kidney 30 min after intravenous administration; assay type: ADME, organism-based; conditions: read-out: Tissue distribution; outline: as §2
[42] = Distribution (50 mg/kg) was determined in lung 15 min after intravenous administration; assay type: ADME, organism-based; conditions: read-out: Tissue distribution; outline: as §2
Salmonella typhimurium = experiment: Minimum inhibitory concentration against Salmonella Typhimurium T.O was determined; assay type: functional, Salmonella enterica subsp. enterica serovar Typhimurium; conditions: Salmonella enterica
[43] = Serum level was determined at 360 min after intramuscular administration of 50 mg/kg in rats; assay type: ADME, organism-based; set-up: dose 50 mg/kg, route intramuscular; conditions: rat, im, read-out: Serum level; outline: as §1
Neisseria perflava = experiment: Geometrical average of minimum inhibitory concentration was determined in isosensitest broth against Neisseria perfl.; assay type: functional
[44] = Distribution (50 mg/kg) was determined in lung 15 min after intramuscular administration; assay type: ADME, organism-based; conditions: im, read-out: Tissue distribution; outline: as §2
Klebsiella pneumoniae [45] = experiment: Minimum inhibitory concentration against Klebsiella pneumoniae 102; assay type: functional

Compound: Cn1nnnc1SCC1=C(C(=O)O)N2C(=O)[C@@H](NC(=O)/C(=N/N)c3csc(N)n3)[C@H]2SC1
- MIC (Staphylococcus aureus [1]): 35.3 µg/mL (≈ 71.1 µM)
- concentration at 5 min [2]: 34600 ng/mL
- concentration at 0.5 h [3]: 8970 ng/g
- Tissue distribution [4]: Undetectable
- concentration at 1 h [5]: 64400 ng/mL
- concentration at 5 min [6]: 26400 ng/g
- concentration at 4 h [7]: 3650 ng/mL
- concentration at 5 min [8]: ≤ 5000 ng/g
- concentration at 0.5 h [9]: 87200 ng/mL
- MIC (Escherichia coli [10]): 0.6 µg/mL (≈ 1.21 µM)
- MIC (Klebsiella): 1.17 µg/mL (≈ 2.36 µM)
- concentration at 0.25 h [11]: 50600 ng/g
- concentration at 2 h [12]: ≤ 5000 ng/g
- concentration at 1 h [13]: 52500 ng/mL
- concentration at 0.5 h [14]: 36200 ng/g
- concentration at 0.5 h [15]: 22100 ng/g
- MIC (Pseudomonas): > 100 µg/mL
- MIC (Staphylococcus aureus [16]): 6.69 µg/mL (≈ 13.5 µM)
- MBC (Staphylococcus): 50 µg/mL (≈ 101 µM)
- Tissue distribution [17]: Undetectable
- concentration at 0.25 h [18]: 15400 ng/g
- concentration at 2 h [19]: 20500 ng/mL
- concentration at 0.5 h [20]: 18800 ng/g
- MBC (Serratia): 3.12 µg/mL (≈ 6.28 µM)
- concentration at 0.5 h [21]: 96200 ng/mL
- Tissue distribution [22]: Undetectable
- MIC (Bacillus [23]): 42 µg/mL (≈ 84.6 µM)
- MBC (Sarcina [24]): 2.21 µg/mL (≈ 4.45 µM)
- MIC [25]: 4.95 µg/mL (≈ 9.97 µM)
- concentration at 2 h [26]: ≤ 5000 ng/g
- MBC (Enterobacter [27]): 3.12 µg/mL (≈ 6.28 µM)
- concentration at 2 h [28]: 32900 ng/mL
- MBC (Bacillus [29]): 50 µg/mL (≈ 101 µM)
- MBC (Escherichia coli [30]): 1.01 µg/mL (≈ 2.03 µM)
- concentration at 0.25 h [31]: 86200 ng/mL
- concentration at 5 min [32]: 107000 ng/g
- MIC (Enterobacter [33]): 1.96 µg/mL (≈ 3.95 µM)
- concentration at 4 h [34]: 10200 ng/mL
- concentration at 1 h [35]: 9220 ng/g
- ED50 (Klebsiella pneumoniae [36]): 15.5 mg/kg
- MIC (Sarcina [37]): 1.56 µg/mL (≈ 3.14 µM)
- MBC (Alcaligenes): 12.5 µg/mL (≈ 25.2 µM)
- concentration at 1 h [38]: 15100 ng/g
- concentration at 5 min [39]: 43200 ng/g
- concentration at 1 h [40]: 22900 ng/g
- MBC (Salmonella): 1.79 µg/mL (≈ 3.6 µM)
- concentration at 0.5 h [41]: 19600 ng/g
- concentration at 0.25 h [42]: 17500 ng/g
- MIC (Salmonella typhimurium): 1.1 µg/mL (≈ 2.22 µM)
- concentration at 6 h [43]: 3430 ng/mL
- MIC (Neisseria perflava): < 0.09 µg/mL
- concentration at 0.25 h [44]: 10700 ng/g
- MIC (Klebsiella pneumoniae [45]): 1.56 µg/mL (≈ 3.14 µM)
